According to ChEMBL document CHEMBL2176901, “Pyrrolo[3,4-h]quinolinones a new class of photochemotherapeutic agents” (Bioorg Med Chem, 2011):
pIC50: −log10 of the molar value. Active and inactive are the calls of the source. The rule behind the calls is not given here.

Experiments:
Jurkat [1] = test: Induction of apoptosis in 3.75 J/cm'2 UV-A irradiated human Jurkat cells assessed as necrotic cells at 10 uM after 24 hrs by Annexin-V-FITC and propidium iodide based flow cytometry (reference value: 4.2 %); assay type: functional
HL-60 = test: Phototoxicity in 2.5 J/cm'2 UV-A irradiated human HL60 cells after 72 hrs by MTT assay; assay type: functional, cell-based; conditions: HL-60, light or radiation study
In short: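 HL-60 and Jurkat (8×10³/well, RPMI-1640) and MCF-7, LoVo, NCTC-2544 (5×10³/well; DMEM or Ham's F12) preincubated 18 h at 37 °C, 5% CO₂. Compound in DMSO diluted in HBSS pH 7.2, 30 min at 37 °C, then UV-A at 2.5 or 3.75 J/cm². Medium replaced, 72 h incubation, MTT read-out. IC50 as mean ± SEM of three experiments.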

Jurkat [2] = test: Cell cycle arrest in UV-A irradiated human Jurkat cells assessed as accumulation at S phase at 5 uM after 24 hrs by propidium iodide based flow cytometry (reference value: 25.3 %); assay type: functional
In short: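 Exponentially growing Jurkat cells (5×10^5) irradiated with UV-A (365 nm lamp, 2.5 J/cm²) in presence of compound. After 24 h: fixed in ice-cold 70% ethanol, lysed with RNAse A, stained with PI (10 µg/ml), analysed by flow cytometry. Phases calculated on living cells; subG1 is hypodiploid DNA peak.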

MCF7 = test: Phototoxicity in 2.5 J/cm'2 UV-A irradiated human MCF7 cells assessed as cell viability after 72 hrs by MTT assay in presence of radical scavenger BHA; assay type: functional, cell-based
In short: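 MCF-7 cells given compound plus scavenger in HBSS, 30 min at 37 °C, then UV-A (2.5 J/cm², 365 nm lamp). Medium replaced; viability by MTT after 72 h. Means ± SEM of at least three independent experiments.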

Jurkat [3] = test: Induction of apoptosis in 3.75 J/cm'2 UV-A irradiated human Jurkat cells assessed as late apoptotic cells at 10 uM after 24 hrs by Annexin-V-FITC and propidium iodide based flow cytometry (reference value: 2.9 %); assay type: functional
Jurkat [4] = test: Induction of apoptosis in 3.75 J/cm'2 UV-A irradiated human Jurkat cells assessed as early apoptotic cells at 5 uM after 24 hrs by Annexin-V-FITC and propidium iodide based flow cytometry (reference value: 1.9 %); assay type: functional

SMILES: CCOC(=O)c1c2c(c(C)n1C)-c1c(cc(S(=O)(=O)c3ccccc3)c(=O)n1C)CC2
- Activity (Jurkat [1]): 8.6%
- pIC50 (HL-60): 5.92
- Activity (Jurkat [2]): 46.9%
- Activity (MCF7): inactive
- Activity (Jurkat [3]): 21.4%
- Activity (Jurkat [4]): 14.4%
